Measurements reported in ChEMBL document CHEMBL5096236, “Development of Fluorinated Peptoid-Based Histone Deacetylase (HDAC) Inhibitors for Therapy-Resistant Acute Leukemia” (J Med Chem, 2022).
Active and inactive are the calls of the source. No cut-off for these calls is given here.

Columns and labels:
Jurkat = experiment: cells; assay type: functional, cell-based; settings: Homo sapiens, 72 h
Histone deacetylase 1 = Histone deacetylase 1 (Homo sapiens, UniProt Q13547); experiment: Inhibition of recombinant human C-terminal FLAG/His-tagged HDAC1 (1 to 482 residues) expressed in Sf9 insect cells using Z-Lys(Ac)-AMC as fluorogenic substrate incubated for 90 mins by microplate reader analysis
Histone deacetylase 1, sequence (Q13547 whole entry, the tested form may be a part): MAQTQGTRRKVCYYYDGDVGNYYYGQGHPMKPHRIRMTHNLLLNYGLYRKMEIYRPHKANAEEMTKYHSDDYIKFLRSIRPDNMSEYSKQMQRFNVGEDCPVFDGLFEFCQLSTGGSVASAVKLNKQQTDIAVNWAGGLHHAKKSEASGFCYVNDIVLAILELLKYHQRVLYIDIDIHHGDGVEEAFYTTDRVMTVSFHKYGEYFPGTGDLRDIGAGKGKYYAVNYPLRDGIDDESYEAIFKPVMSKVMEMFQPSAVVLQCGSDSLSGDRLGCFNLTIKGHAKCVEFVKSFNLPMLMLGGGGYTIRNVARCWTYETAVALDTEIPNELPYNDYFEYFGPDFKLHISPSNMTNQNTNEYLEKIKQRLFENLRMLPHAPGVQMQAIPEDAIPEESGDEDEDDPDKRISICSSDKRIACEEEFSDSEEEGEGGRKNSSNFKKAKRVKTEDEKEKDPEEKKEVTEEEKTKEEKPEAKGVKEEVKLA

MOLM-13 = experiment: Synergistic cytotoxicity against human MOLM-13 cells assessed as increase in synergy score at 0.1 to 2 uM incubated for 72 hrs in presence of […] inhibitor, decitabine by CellTiter-Glo luminescent assay; assay type: functional, cell-based; settings: dose 0.1-2 µM
Method in brief: (§1)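 AML cells treated 72 h in an 8×8 dose matrix: compound 0.1–2 μM and decitabine 0.25–10 μM, logarithmically spaced. Viability by CellTiter-Glo luminescence. Synergy scored with the ZIP model in SynergyFinder.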

HL-60 [1] = experiment: Induction of apoptosis in human HL-60 cells assessed as increase in total apoptotic cells at 1 to 5 uM incubated for 48 hrs by annexin V and propidium iodide staining based flow cytometry analysis; assay type: functional, cell-based; settings: dose 1-5 µM
Method in brief: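 HL60 cells (RPMI 1640 GlutaMax, 10-20% FCS, 37°C, 5% CO₂) exposed to compound or control at 1 or 5 μM for 48 h, then stained with annexin V and propidium iodide and analysed by flow cytometry; n=3.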

Histone deacetylase 2 = Histone deacetylase 2 (Homo sapiens, UniProt Q92769); experiment: Inhibition of recombinant human C-terminal FLAG-tagged HDAC2 (1 to 488 residues) expressed in Sf9 insect cells using Z-Lys(Ac)-AMC as fluorogenic substrate incubated for 90 mins by microplate reader analysis
Histone deacetylase 2, sequence (Q92769 whole entry, the tested form may be a part): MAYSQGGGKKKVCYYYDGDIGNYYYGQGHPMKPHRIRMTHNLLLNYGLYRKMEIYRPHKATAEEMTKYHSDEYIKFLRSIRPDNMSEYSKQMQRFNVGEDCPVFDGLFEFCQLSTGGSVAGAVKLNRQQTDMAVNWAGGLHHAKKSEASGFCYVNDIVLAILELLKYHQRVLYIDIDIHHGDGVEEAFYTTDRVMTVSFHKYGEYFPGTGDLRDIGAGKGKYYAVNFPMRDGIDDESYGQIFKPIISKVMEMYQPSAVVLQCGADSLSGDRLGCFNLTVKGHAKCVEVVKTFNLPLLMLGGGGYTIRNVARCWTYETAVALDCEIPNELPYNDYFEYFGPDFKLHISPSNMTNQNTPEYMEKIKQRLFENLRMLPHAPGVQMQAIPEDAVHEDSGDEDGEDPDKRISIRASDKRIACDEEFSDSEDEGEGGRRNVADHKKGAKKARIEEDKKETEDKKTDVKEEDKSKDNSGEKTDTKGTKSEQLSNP
Method in brief: (§2)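 Compound incubated with ZMAL (Z-Lys(Ac)-AMC; 21.43 μM solution) and enzyme at 37 °C for 90 min. Trypsin (0.4 mg/mL) added, 30 min at 37 °C. […] Duplicates, ≥2 independent experiments. SI = IC50 (HDAC2 or 3)/IC50 (HDAC6).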

[2] = molecular target: T1, Histone deacetylase (Homo sapiens) (UniProt Q13547+O15379+Q9UBN7+Q92769+Q9UQL6+Q8WUI4+Q9BY41+Q96DB2+P56524+Q9UKV0+Q969S8); experiment: Inhibition of HDAC in human HL-60 cells assessed as increase in alpha tubulin acetylation incubated for 24 hrs by immunoblot analysis; assay type: cell-based; settings: dose lower […], dose upper 296.0 nM, DDE = dose-dependent effect
[3] = molecular target: Histone deacetylase 3/Nuclear receptor corepressor 2 (HDAC3/NCoR2) (Homo sapiens, UniProt O15379); experiment: Inhibition of C-terminal His-tagged recombinant human HDAC3 (1 to 428 residues)/N-terminal GST-tagged recombinant human NCoR2 (395 to 489 residues) co-expressed in Sf9 cells using Z-Lys(Ac)-AMC as fluorogenic substrate incubated for 90 mins by microplate reader analysis
Histone deacetylase 3/Nuclear receptor corepressor 2 (HDAC3/NCoR2), sequence (O15379 whole entry, the tested form may be a part): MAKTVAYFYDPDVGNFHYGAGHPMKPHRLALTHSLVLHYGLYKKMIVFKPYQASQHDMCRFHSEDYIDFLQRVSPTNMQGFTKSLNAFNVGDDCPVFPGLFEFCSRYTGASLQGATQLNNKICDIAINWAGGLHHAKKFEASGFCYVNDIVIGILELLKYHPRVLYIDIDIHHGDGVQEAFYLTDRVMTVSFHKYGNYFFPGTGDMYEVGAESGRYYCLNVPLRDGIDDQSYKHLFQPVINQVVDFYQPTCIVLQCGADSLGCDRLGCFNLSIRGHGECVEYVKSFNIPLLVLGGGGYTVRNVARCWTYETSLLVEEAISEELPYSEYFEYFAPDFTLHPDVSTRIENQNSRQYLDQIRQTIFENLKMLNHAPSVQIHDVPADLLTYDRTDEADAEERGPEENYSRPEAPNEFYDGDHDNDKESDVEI
Histone deacetylase 3/Nuclear receptor corepressor 2 (HDAC3/NCoR2), sequence (Q9Y618 whole entry, further chain, the tested form may be a part): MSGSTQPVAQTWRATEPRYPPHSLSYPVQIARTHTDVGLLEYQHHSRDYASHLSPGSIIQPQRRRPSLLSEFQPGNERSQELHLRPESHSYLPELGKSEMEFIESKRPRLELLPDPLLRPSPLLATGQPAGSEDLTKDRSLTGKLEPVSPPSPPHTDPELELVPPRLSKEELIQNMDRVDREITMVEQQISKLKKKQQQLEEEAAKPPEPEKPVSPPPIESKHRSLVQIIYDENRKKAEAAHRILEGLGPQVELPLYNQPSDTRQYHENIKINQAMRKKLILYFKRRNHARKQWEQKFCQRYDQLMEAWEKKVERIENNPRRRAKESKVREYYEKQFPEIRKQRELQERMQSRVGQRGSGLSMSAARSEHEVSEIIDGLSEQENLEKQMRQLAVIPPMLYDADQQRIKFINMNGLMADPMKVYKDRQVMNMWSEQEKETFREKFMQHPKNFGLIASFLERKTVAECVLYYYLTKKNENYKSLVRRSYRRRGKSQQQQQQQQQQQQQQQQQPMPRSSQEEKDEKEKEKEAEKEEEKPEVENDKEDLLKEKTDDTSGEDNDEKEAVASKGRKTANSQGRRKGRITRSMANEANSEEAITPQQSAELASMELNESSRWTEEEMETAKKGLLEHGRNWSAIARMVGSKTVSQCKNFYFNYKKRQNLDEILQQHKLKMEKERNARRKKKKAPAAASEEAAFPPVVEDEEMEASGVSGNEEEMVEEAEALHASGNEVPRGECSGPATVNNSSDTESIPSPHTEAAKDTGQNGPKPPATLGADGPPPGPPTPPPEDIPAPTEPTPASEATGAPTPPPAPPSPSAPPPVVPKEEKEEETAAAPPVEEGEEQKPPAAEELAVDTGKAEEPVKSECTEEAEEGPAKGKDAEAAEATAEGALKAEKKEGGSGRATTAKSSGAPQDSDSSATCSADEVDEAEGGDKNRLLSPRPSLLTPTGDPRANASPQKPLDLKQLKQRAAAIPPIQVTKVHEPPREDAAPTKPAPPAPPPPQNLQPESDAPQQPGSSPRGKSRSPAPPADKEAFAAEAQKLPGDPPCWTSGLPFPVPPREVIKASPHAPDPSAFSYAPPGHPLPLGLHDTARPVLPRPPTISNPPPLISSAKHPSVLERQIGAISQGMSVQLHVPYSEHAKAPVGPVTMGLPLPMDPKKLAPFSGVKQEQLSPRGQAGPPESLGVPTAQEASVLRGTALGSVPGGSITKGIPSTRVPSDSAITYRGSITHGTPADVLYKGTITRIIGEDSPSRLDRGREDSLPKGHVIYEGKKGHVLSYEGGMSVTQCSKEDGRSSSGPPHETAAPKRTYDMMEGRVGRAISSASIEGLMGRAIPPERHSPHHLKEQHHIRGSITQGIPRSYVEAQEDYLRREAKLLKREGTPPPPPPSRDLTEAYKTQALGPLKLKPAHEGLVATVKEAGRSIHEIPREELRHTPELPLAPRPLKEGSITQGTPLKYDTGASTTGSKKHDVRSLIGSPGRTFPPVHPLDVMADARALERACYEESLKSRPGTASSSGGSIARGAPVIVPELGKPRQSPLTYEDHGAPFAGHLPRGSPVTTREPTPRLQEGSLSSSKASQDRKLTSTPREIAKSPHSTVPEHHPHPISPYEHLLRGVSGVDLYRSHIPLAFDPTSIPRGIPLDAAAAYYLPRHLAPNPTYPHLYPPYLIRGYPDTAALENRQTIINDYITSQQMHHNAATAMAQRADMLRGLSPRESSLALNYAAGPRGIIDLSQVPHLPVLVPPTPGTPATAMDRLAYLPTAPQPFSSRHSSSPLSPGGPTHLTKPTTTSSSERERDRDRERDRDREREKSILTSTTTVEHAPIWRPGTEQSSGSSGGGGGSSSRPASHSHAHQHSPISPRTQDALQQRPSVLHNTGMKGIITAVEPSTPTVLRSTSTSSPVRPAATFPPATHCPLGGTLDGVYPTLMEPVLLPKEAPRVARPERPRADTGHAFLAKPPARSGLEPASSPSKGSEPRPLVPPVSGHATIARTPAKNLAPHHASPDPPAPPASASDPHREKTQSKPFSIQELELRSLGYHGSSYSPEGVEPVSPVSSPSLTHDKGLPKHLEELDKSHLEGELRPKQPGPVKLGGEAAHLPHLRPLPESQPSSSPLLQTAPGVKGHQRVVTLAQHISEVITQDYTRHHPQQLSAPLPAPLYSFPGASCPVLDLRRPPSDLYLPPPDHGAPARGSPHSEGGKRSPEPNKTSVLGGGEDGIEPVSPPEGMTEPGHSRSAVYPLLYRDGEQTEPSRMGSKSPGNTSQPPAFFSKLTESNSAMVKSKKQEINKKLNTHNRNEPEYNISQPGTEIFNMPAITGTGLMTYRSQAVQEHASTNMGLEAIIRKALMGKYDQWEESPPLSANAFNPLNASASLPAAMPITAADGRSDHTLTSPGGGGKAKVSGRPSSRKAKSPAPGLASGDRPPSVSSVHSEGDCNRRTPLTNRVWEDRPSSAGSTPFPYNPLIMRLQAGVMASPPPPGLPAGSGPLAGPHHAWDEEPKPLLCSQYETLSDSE
Method in brief: as §2

HAL-01 = experiment: cells; assay type: functional, cell-based; settings: Homo sapiens, HAL-01, 72 h
[4] = molecular target: T1, Histone deacetylase (Homo sapiens); experiment: Inhibition of HDAC in human HL-60 cells assessed as increase in Ac-H3 levels incubated for 24 hrs by immunoblot analysis; assay type: cell-based; settings: dose lower […], dose upper 296.0 nM, DDE = dose-dependent effect
HL-60 [5] = experiment: cells; assay type: functional, cell-based; settings: Homo sapiens, HL-60, 72 h
HL-60 [6] = experiment: Synergistic cytotoxicity against human HL-60 cells assessed as increase in synergy score at 0.1 to 2 uM incubated for 72 hrs in presence of DNA methyltransferase inhibitor, decitabine by CellTiter-Glo luminescent assay; assay type: functional, cell-based; settings: dose 0.1-2 µM
Method in brief: as §1

[7] = molecular target: T1, Histone deacetylase (Homo sapiens); experiment: Inhibition of HDAC in human HL-60 cells assessed as increase in Ac-H3 levels at 0.15 uM incubated for 24 hrs in presence of DNA methyltransferase inhibitor, decitabine by immunoblot analysis; assay type: cell-based
Method in brief: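 HL60 cells treated for 24 h with compound alone or combined with decitabine at indicated concentrations. Acetylated H3 detected by immunoblotting.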

[8] = molecular target: T2, Protein deacetylase HDAC6 (Homo sapiens, UniProt Q9UBN7); experiment: Inhibition of recombinant human N-terminal GST-tagged HDAC6 (1 to 1215 residues) expressed in Sf9 insect cells using Z-Lys(Ac)-AMC as fluorogenic substrate incubated for 90 mins by microplate reader analysis
T2 sequence (Q9UBN7 whole entry): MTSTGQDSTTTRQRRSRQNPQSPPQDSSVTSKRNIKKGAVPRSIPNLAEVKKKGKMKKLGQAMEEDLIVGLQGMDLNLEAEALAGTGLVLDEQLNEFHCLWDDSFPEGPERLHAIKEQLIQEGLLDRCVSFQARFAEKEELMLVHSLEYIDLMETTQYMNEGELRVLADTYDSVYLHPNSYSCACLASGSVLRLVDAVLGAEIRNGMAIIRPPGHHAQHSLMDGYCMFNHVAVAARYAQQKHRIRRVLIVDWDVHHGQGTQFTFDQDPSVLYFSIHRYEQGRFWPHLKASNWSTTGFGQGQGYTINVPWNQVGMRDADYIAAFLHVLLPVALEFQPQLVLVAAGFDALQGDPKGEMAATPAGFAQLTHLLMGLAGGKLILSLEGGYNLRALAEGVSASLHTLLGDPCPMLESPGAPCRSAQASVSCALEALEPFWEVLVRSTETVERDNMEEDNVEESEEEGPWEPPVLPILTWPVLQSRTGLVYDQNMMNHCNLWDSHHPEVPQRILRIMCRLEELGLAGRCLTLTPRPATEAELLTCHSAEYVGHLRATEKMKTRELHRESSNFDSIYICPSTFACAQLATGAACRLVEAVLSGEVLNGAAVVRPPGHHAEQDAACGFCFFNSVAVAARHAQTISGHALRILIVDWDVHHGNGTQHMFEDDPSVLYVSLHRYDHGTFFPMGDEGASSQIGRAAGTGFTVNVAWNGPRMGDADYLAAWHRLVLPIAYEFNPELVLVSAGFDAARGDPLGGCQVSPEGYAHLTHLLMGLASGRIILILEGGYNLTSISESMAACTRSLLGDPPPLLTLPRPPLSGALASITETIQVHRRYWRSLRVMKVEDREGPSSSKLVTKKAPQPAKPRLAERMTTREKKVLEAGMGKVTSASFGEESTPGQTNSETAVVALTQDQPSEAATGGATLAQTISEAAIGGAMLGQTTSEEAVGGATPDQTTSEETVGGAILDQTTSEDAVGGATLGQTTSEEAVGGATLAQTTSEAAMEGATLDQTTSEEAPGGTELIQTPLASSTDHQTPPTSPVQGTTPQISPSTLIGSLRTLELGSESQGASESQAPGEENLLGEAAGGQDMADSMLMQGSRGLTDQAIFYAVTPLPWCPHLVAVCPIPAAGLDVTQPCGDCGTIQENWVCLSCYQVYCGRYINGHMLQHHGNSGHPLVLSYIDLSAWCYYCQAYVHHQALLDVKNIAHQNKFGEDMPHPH

[9] = molecular target: T1, Histone deacetylase (Homo sapiens); experiment: Inhibition of HDAC in human HL-60 cells assessed as increase in alpha tubulin acetylation at 6 to 36 uM incubated for 24 hrs by immunoblot analysis; assay type: cell-based; settings: dose 6-36 µM
Histone deacetylase 4 = Histone deacetylase 4 (Homo sapiens, UniProt P56524); experiment: Inhibition of recombinant human N-terminal GST-tagged/C-terminal His-tagged HDAC4 (627 to 1084 residues) expressed in baculovirus infected Sf9 insect cells using Boc-Lys (trifluoroacetyl)-AMC as substrate incubated for 90 mins by microplate reader analysis
Histone deacetylase 4, sequence (P56524 whole entry, the tested form may be a part): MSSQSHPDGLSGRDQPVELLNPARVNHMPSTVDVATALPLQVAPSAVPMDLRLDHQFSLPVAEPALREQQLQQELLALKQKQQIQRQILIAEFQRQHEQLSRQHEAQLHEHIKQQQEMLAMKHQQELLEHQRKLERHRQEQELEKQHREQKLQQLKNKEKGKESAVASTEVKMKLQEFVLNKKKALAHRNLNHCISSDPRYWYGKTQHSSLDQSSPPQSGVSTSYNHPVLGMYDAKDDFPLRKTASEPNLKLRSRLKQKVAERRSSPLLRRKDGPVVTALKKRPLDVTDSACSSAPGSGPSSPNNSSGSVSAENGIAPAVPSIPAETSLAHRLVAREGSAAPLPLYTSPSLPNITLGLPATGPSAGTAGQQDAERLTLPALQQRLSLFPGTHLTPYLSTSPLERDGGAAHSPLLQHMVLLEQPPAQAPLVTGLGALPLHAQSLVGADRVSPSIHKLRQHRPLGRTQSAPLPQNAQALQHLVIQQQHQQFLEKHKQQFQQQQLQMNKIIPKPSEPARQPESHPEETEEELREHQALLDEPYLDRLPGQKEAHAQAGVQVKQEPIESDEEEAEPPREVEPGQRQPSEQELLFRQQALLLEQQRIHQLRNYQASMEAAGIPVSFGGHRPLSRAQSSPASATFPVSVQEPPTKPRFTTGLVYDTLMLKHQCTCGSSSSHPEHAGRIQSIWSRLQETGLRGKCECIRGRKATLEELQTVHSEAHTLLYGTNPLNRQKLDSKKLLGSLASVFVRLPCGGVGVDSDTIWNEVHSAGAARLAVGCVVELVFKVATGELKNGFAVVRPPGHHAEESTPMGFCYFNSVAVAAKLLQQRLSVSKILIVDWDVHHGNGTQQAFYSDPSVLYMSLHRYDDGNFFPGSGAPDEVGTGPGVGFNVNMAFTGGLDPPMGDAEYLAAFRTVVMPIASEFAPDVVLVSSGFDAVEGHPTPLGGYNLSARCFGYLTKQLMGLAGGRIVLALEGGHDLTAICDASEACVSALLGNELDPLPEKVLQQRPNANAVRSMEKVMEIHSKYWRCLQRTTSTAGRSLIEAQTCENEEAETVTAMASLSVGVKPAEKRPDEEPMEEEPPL
Method in brief: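 HDAC4 enzyme in Tris-HCl pH 8.0 buffer with NaCl, KCl, MgCl₂ and 0.1 mg/mL BSA, max. 1% DMSO. Trypsin (1.0 mg/mL) added, 30 min. Three-parameter log(inhibitor) fit. Duplicates, ≥2 experiments, mean ± SD. SI = IC50 HDAC4/IC50 HDAC6.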

| IC50 (Histone deacetylase 1) [nM] | IC50 (HAL-01) [nM] | IC50 [8] [nM] | Structure (SMILES) | also measured |
| --- | --- | --- | --- | --- |
| 13 | 375 |  | CN(C)c1ccc(C(=O)N(CC(=O)NCc2ccccc2)Cc2ccc(C(=O)NO)cc2F)cc1 | IC50 (Jurkat): 285 nM; Activity (MOLM-13): Active; Activity (HL-60 [1]): Active; IC50 (Histone deacetylase 2): 14 nM; IC50 (Histone deacetylase 2; record 2): 14 nM; inhibition [2]: Dde; IC50 [3]: 21 nM; inhibition [4]: Dde; IC50 (HL-60 [5]): 218 nM; Activity (HL-60 [6]): Active; inhibition [7]: Active |
| 573 |  | 24 | Cc1cc(C)cc(C(=O)N(CC(=O)NC(C)(C)C)Cc2ccc(C(=O)NO)cc2F)c1 |  |
| 158 |  | 20 | CN(C)c1ccc(C(=O)N(CC(=O)NC(C)(C)C)Cc2ccc(C(=O)NO)cc2F)cc1 |  |
| 1750 | > 25000 | 17 | COc1ccccc1C(=O)N(CC(=O)NC(C)(C)C)Cc1ccc(C(=O)NO)cc1F |  |
| 1180 |  | 26 | CC(C)(C)NC(=O)CN(Cc1ccc(C(=O)NO)cc1F)C(=O)c1ccccc1F |  |
| 1750 |  | 27 | Cc1ccccc1C(=O)N(CC(=O)NC(C)(C)C)Cc1ccc(C(=O)NO)cc1F |  |
|  | 13900 |  | O=C(NO)c1ccc(CC(=O)N(CCO)c2ccccc2)cc1 | IC50 (Jurkat): 16100 nM; IC50 (HL-60 [5]): 11300 nM |
| 2330 | > 25000 | 27 | CC(C)(C)NC(=O)CN(Cc1ccc(C(=O)NO)cc1F)C(=O)c1ccccc1C(F)(F)F | IC50 (Jurkat): > 25000 nM |
| 1500 | > 25000 | 20 | COc1ccccc1C(=O)N(CC(=O)NC1CCCCC1)Cc1ccc(C(=O)NO)cc1F |  |
| 3470 |  | 21 | CC(C)(C)NC(=O)CN(Cc1ccc(C(=O)NO)cc1F)C(=O)c1ccccc1Cl |  |
|  |  | 18 | O=C(CN(Cc1ccc(C(=O)NO)cc1F)C(=O)c1ccccc1F)NC1CCCCC1 |  |
| 66 |  | 16 | CN(C)c1ccc(C(=O)N(CC(=O)NC2CCCCC2)Cc2ccc(C(=O)NO)cc2F)cc1 |  |
| 5 |  | 11 | CN(C)c1ccc(C(=O)N(CC(=O)NCc2ccccc2)Cc2ccc(C(=O)NO)cc2)cc1 |  |
|  |  |  | Cc1ccccc1C(=O)N(CC(=O)NC(C)(C)C)Cc1ccc(C(=O)NO)cc1 | IC50 (Histone deacetylase 1; sf9): 2410 nM; IC50 ([8]; sf9): 51 nM |
| 1450 |  |  | O=C(CN(Cc1ccc(C(=O)NO)cc1F)C(=O)c1ccccc1C(F)(F)F)NC1CCCCC1 | IC50 (Jurkat): > 25000 nM |
|  |  |  | COc1ccccc1C(=O)N(CC(=O)NC(C)(C)C)Cc1ccc(C(=O)NO)cc1 | IC50 (Histone deacetylase 1; sf9): 3110 nM; IC50 ([8]; sf9): 38 nM |
|  |  | 20 | Cc1cc(C)cc(C(=O)N(CC(=O)NC2CCCCC2)Cc2ccc(C(=O)NO)cc2F)c1 |  |
| 938 |  | 18 | Cc1ccccc1C(=O)N(CC(=O)NC1CCCCC1)Cc1ccc(C(=O)NO)cc1F |  |
| 8010 | > 25000 |  | CC(C)c1ccccc1C(=O)N(CC(=O)NC(C)(C)C)Cc1ccc(C(=O)NO)cc1F | IC50 (Jurkat): > 25000 nM; Activity (HL-60 [1]): Active; inhibition [9]: Active; IC50 (Histone deacetylase 2): 4480 nM; IC50 [3]: 8350 nM; IC50 (Histone deacetylase 4): > 10000 nM |
| 77 | 2750 | 13 | Cc1cc(C)cc(C(=O)N(CC(=O)NCc2ccccc2)Cc2ccc(C(=O)NO)cc2F)c1 | IC50 (Jurkat): 6230 nM; IC50 (HL-60 [5]): 9150 nM |

| Structure (SMILES) | IC50 (Histone deacetylase 1) [nM] | IC50 (HAL-01) [nM] | IC50 [8] [nM] | also measured |
| --- | --- | --- | --- | --- |
| Cc1cc(C)cc(C(=O)N(CC(=O)NC2CCCCC2)Cc2ccc(C(=O)NO)cc2)c1 | 249 |  | 40 |  |
